Tested on: HEK-293T
Assay: Multiplex assay against HEK293T;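 on Population Tubulin-Different-Phenotype (%): share of the cells with healthy nuclei that show this phenotype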
Type: toxicity, cell-based
Settings: human
Method in brief: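 Live cells were stained at seeding with Hoechst33342, BioTracker Green Microtubule Cytoskeleton Dye, MitoTracker Red and Annexin V Alexa Fluor 680. Following compound addition, they were imaged on a CQ1 microscope at 37°C and 5% CO2 and gated by CellPathfinder machine learning into Hoechst high-intensity objects or normal cells, with normal cells split into healthy, pyknosed or fragmented nuclei and pyknosed cells into mitotic or apoptotic. Tubulin, mitochondrial-mass and membrane-permeability phenotypes are per cents of healthy-nucleus cells.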

[1] = 12 h, 0 µM, compound concentration 0 uM, replicate 1
[2] = 12 h, 0 µM, compound concentration 0 uM, replicate 2
[3] = 12 h, 1 µM, compound concentration 1 uM, replicate 1
[4] = 12 h, 1 µM, compound concentration 1 uM, replicate 2
[5] = 24 h, 0 µM, compound concentration 0 uM, replicate 1
[6] = 24 h, 0 µM, compound concentration 0 uM, replicate 2
[7] = 24 h, 1 µM, compound concentration 1 uM, replicate 1
[8] = 24 h, 1 µM, compound concentration 1 uM, replicate 2

CCNc1cc(N[C@H]2CC[C@H](O)CC2)nc(Nc2ccc3c(ccn3Cc3ccccc3)c2)n1
Population Apoptotic (%) [1]: 42%
Population Fragmented Nuclei (%) [1]: 21%
Population Healthy Nuclei (%) [1]: 10%
Population Hoechst High Intensity Objects (%) [1]: 21%
Population Membrane Permeable-Phenotype (%) [1]: 16%
Population Mitochondria Different-Phenotype (%) [1]: 41%
Population Mitotic Cells (%) [1]: 57%
Population Normal (%) [1]: 78%
Population Pyknosed Nuclei (%) [1]: 67%
Population Tubulin-Different-Phenotype (%) [1]: 50%
Total Cell Count [1]: 667
Population Apoptotic (%) [2]: 29%
Population Fragmented Nuclei (%) [2]: 3%
Population Healthy Nuclei (%) [2]: 38%
Population Hoechst High Intensity Objects (%) [2]: 6%
Population Membrane Permeable-Phenotype (%) [2]: 1%
Population Mitochondria Different-Phenotype (%) [2]: 83%
Population Mitotic Cells (%) [2]: 70%
Population Normal (%) [2]: 93%
Population Pyknosed Nuclei (%) [2]: 58%
Population Tubulin-Different-Phenotype (%) [2]: 97%
Total Cell Count [2]: 1155
Population Apoptotic (%) [3]: 23%
Population Fragmented Nuclei (%) [3]: 12%
Population Healthy Nuclei (%) [3]: 54%
Population Hoechst High Intensity Objects (%) [3]: 10%
Population Mitochondria Different-Phenotype (%) [3]: 27%
Population Mitotic Cells (%) [3]: 76%
Population Normal (%) [3]: 89%
Population Pyknosed Nuclei (%) [3]: 32%
Population Tubulin-Different-Phenotype (%) [3]: 46%
Total Cell Count [3]: 618
Population Apoptotic (%) [4]: 7%
Population Fragmented Nuclei (%) [4]: 3%
Population Healthy Nuclei (%) [4]: 85%
Population Hoechst High Intensity Objects (%) [4]: 2%
Population Membrane Permeable-Phenotype (%) [4]: 10%
Population Mitochondria Different-Phenotype (%) [4]: 33%
Population Mitotic Cells (%) [4]: 92%
Population Normal (%) [4]: 97%
Population Pyknosed Nuclei (%) [4]: 11%
Population Tubulin-Different-Phenotype (%) [4]: 80%
Total Cell Count [4]: 1484
Population Apoptotic (%) [5]: 59%
Population Fragmented Nuclei (%) [5]: 26%
Population Healthy Nuclei (%) [5]: 10%
Population Hoechst High Intensity Objects (%) [5]: 19%
Population Membrane Permeable-Phenotype (%) [5]: 5%
Population Mitochondria Different-Phenotype (%) [5]: 51%
Population Mitotic Cells (%) [5]: 40%
Population Normal (%) [5]: 80%
Population Pyknosed Nuclei (%) [5]: 63%
Population Tubulin-Different-Phenotype (%) [5]: 53%
Total Cell Count [5]: 694
Population Apoptotic (%) [6]: 37%
Population Fragmented Nuclei (%) [6]: 2%
Population Healthy Nuclei (%) [6]: 30%
Population Hoechst High Intensity Objects (%) [6]: 8%
Population Membrane Permeable-Phenotype (%) [6]: 2%
Population Mitochondria Different-Phenotype (%) [6]: 91%
Population Mitotic Cells (%) [6]: 62%
Population Normal (%) [6]: 91%
Population Pyknosed Nuclei (%) [6]: 66%
Population Tubulin-Different-Phenotype (%) [6]: 96%
Total Cell Count [6]: 1176
Population Apoptotic (%) [7]: 20%
Population Fragmented Nuclei (%) [7]: 9%
Population Healthy Nuclei (%) [7]: 76%
Population Hoechst High Intensity Objects (%) [7]: 7%
Population Membrane Permeable-Phenotype (%) [7]: 8%
Population Mitochondria Different-Phenotype (%) [7]: 18%
Population Mitotic Cells (%) [7]: 79%
Population Normal (%) [7]: 92%
Population Pyknosed Nuclei (%) [7]: 13%
Population Tubulin-Different-Phenotype (%) [7]: 54%
Total Cell Count [7]: 703
Population Apoptotic (%) [8]: 9%
Population Fragmented Nuclei (%) [8]: 11%
Population Healthy Nuclei (%) [8]: 83%
Population Hoechst High Intensity Objects (%) [8]: 2%
Population Membrane Permeable-Phenotype (%) [8]: 12%
Population Mitochondria Different-Phenotype (%) [8]: 14%
Population Mitotic Cells (%) [8]: 90%
Population Normal (%) [8]: 97%
Population Pyknosed Nuclei (%) [8]: 4%
Population Tubulin-Different-Phenotype (%) [8]: 75%
Total Cell Count [8]: 2335
